Paper PMC5663466 (Journal of proteome research, 2017)

Legend:
[1] = test system: tyrosine and serine/threonine kinases; settings: cited from earlier work
[2] = test system: protein and lipid kinases in HeLa cell lysate; experiment: Affinity pulldown-soluble competition in duplex SILAC-labeled HeLa cell lysate; format: binding, human; settings: 50 μM soluble competitor against affinity matrix 7
Outline: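 HeLa cells SILAC-labelled for ≥5 doublings in Lys/Arg-free DMEM with 10% dialysed FBS, 200 μg/ml proline and 0.2 mM light or heavy Lys/Arg, then lysed in modified RIPA buffer. Lysate (300 μg, 2 mg/ml) was pre-incubated 20 min at 4°C with DMSO or test compound (1% DMSO final), then pulled down 3 h at 4°C. SILAC channel beads were combined after washing, digested on-bead with LysC then trypsin, and run as single-shot nanoLC-MS/MS.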

Compound | number of tyrosine and serine/threonine kinases inhibited [1] | number of protein and lipid kinases with specific interaction [2]
Cc1nc(Nc2ncc(C(=O)Nc3c(C)cccc3Cl)s2)cc(N2CCN(CCO)CC2)n1 [dasatinib] | over 30 | –
COc1cc2c(Oc3ccc(NC(=O)C4(C(=O)Nc5ccc(F)cc5)CC4)cc3F)ccnc2cc1OCCCN1CCOCC1 [foretinib] | – | 29
